Measured values pooled from the literature.
ADRA1A: Alpha-1A adrenergic receptor (ADRA1A, Homo sapiens, UniProt P35348)
MAL12: Alpha-glucosidase MAL12 (MAL12, Saccharomyces cerevisiae S288c, UniProt P53341)

COc1cc2c3c(c1OC)-c1c(OC)ccc(N4CCOCC4)c1CC3N(C)CC2 (stereo not shown)  inhibition (ADRA1A; ligand displacement; radioligand; 10 µM): 65%
COc1cc(O)c2c(c1)oc(=O)c1c3cc(O)c(O)cc3oc21  inhibition (MAL12; enzyme activity; inhibitor; absorbance; 128 µM): ~90%
NC/C(=C\F)COc1cccc(Cn2c(=S)[nH]c(=O)c3[nH]cnc32)c1  inhibition (Histamine H2 receptor (HRH2, Homo sapiens, UniProt P25021); ligand displacement; radioligand; 10 µM): < 50%
C#Cc1cc(-c2cc(Nc3nc(N[C@@H](C)c4ccc(F)cn4)ncc3Cl)n[nH]2)ccc1C=O  inhibition (Tyrosine-protein kinase Lyn (LYN, Homo sapiens, UniProt P07948); enzyme activity; inhibitor; 0.2 µM): 89.2%
O=c1cc(-c2ccc(O)cc2)oc2cc(O)cc(O)c12  inhibition (MAL12; enzyme activity; inhibitor; absorbance; 50 µM): 78.6%
CCCCCCCCCCCC(=O)OCC(C)(C)CC1=C(O)C(=O)c2ccccc2C1=O  inhibition (MAL12; enzyme activity; inhibitor; 50 µM): > 70%
O=c1c(O)c(-c2ccc(O)c(O)c2)oc2cc(O)cc(O)c12  inhibition (MAL12; enzyme activity; inhibitor; absorbance; 50 µM): 98.7%
CC[N+]1(C)CCc2cc(OC)c(OC)c3c2C1Cc1cccc(OC)c1-3 (stereo not shown)  inhibition (ADRA1A; ligand displacement; radioligand; 10 µM): 13%
C[C@H]1O[C@H](O[C@H]2[C@H](O)[C@@H](O)[C@@H](O[C@H]3[C@H](O)[C@@H](O)C(O)O[C@@H]3CO)O[C@@H]2CO)[C@H](O)[C@@H](O)[C@@H]1N[C@H]1C=C(CO)[C@@H](O)[C@H](O)[C@H]1O (stereo partly shown)  inhibition (MAL12; enzyme activity; inhibitor; absorbance; 50 µM): 37.9%
COc1cc2c3c(c1OC)-c1c(OC)ccc(Br)c1CC3N(C)CC2 (stereo not shown)  inhibition (ADRA1A; ligand displacement; radioligand; 10 µM): 95%
O=c1c(O)c(-c2ccc(O)c(O)c2)oc2c(Br)c(O)c(Br)c(O)c12  inhibition (MAL12; enzyme activity; inhibitor; absorbance; 50 µM): 95.8%
CCCCCCCCCCCCCCCCCC(=O)OCC(C)(C)CC1=C(O)C(=O)c2ccccc2C1=O  inhibition (MAL12; enzyme activity; inhibitor; 50 µM): > 70%
COc1cc2c3c(c1OC)-c1c(OC)ccc(Cl)c1CC3N(C)CC2 (racemic)  inhibition (ADRA1A; ligand displacement; radioligand; 10 µM): 99%
